Source: ChEMBL document CHEMBL3872233, “Topical Treatment of Leishmania tropica Infection Using (-)-α-Bisabolol Ointment in a Hamster Model: Effectiveness and Safety Assessment” (J Nat Prod, 2016)
Active and inactive are the calls of the source. The calls are words filed in the database; no cut-off is given here.

Assays:
[1] = tested on: Syrian golden hamster; assay: Toxicity in Syrian hamster infected with Leishmania tropica MHOM/MA/1988/LEM1314 promastigotes assessed as mean serum AST levels at 2.5 % administered tropically on footpad for 3 weeks starting at week 7 post infection measured 1 week post last dose (reference value: 77.1 +/- 0.9 U/L); format: organism-based, Mesocricetus auratus; conditions: in vivo, topical_or_ocular, 168 h
[2] = tested on: Syrian golden hamster; assay: Toxicity in Syrian hamster infected with Leishmania tropica MHOM/MA/1988/LEM1314 promastigotes assessed as mean serum AST levels at 200 mg/kg administered through oral gavage for 3 weeks starting at week 7 post infection measured 1 week post last dose (reference value: 77.1 +/- 0.9 U/L); format: organism-based, Mesocricetus auratus; conditions: in vivo, 168 h
[3] = tested on: Syrian golden hamster; assay: Toxicity in Syrian hamster infected with Leishmania tropica MHOM/MA/1988/LEM1314 promastigotes assessed as spleen weight at 5 % administered tropically on footpad for 3 weeks starting at week 7 post infection measured 1 week post last dose (reference value: 178.8 +/- 1.2 mg); format: organism-based, Mesocricetus auratus; conditions: in vivo, topical_or_ocular, 168 h
[4] = tested on: Leishmania tropica; assay: (§1) Antileishmanial activity against Leishmania tropica MHOM/MA/1988/LEM1314 promastigotes infected in Syrian hamster assessed as reduction in parasite load in liver at 2.5 % administered once daily tropically on footpad for 3 weeks starting at week 7 post infection measured 1 week post last dose by qPCR analysis relative to control; format: functional, tissue-based
Summary of the method: (§2)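 Hamsters were infected in the footpad and treated daily for 21 days from week 7 post-infection, n = 10/group, and sacrificed 1 week after the last dose. Footpad skin, liver and spleen DNA was assayed by L. tropica-specific TaqMan qPCR (chromosome 29 target), in triplicate with 50 ng DNA per 25 μL reaction. Load was interpolated from Ct on a calibration curve of promastigote DNA, relative to base-ointment controls.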

[5] = tested on: Syrian golden hamster; assay: Toxicity in Syrian hamster infected with Leishmania tropica MHOM/MA/1988/LEM1314 promastigotes assessed as urea levels at 1 % administered tropically on footpad for 3 weeks starting at week 7 post infection measured 1 week post last dose (reference value: 32.5 +/- 0.8 mg/dl); format: organism-based, Mesocricetus auratus; conditions: in vivo, topical_or_ocular, 168 h
[6] = tested on: Syrian golden hamster; assay: Toxicity in Syrian hamster infected with Leishmania tropica MHOM/MA/1988/LEM1314 promastigotes assessed as footpad edema at 200 mg/kg administered through oral gavage for 3 weeks starting at week 7 post infection measured during compound dosing or measured 1 week post last dose; format: organism-based, Mesocricetus auratus; conditions: in vivo, 168 h
Summary of the method: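 Infected hamsters were treated daily for 21 days from week 7 post-infection (ointment 1–5%, 200 mg/kg gavage, or intralesional meglumine antimoniate 2 mg SbV/kg). Clinical signs and body weight were monitored during treatment and a 7-day follow-up. After sacrifice, liver and spleen were weighed and serum ALP, ALT, creatinine, urea and AST were measured with kits, compared with untreated infected animals.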

[7] = tested on: Leishmania tropica; assay: as §1, with “lesion thickness” for “parasite load in liver”, “1” for “2.5”, “dose” for “dose by qPCR analysis”; format: functional; set-up: scale not given: the % may be the effect or the level left
Summary of the method: (§3)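 L. tropica stationary-phase promastigotes (3 × 10^7 in 50 μL PBS) injected into the left hind footpad. Treatment began at week 7 (+75% footpad thickness) and ran daily for 21 days, n = 10/group. Routes were 50 mg ointment on the lesion (cetyl alcohol/lanolin/petrolatum base), gavage in olive oil, or intralesional meglumine antimoniate 2 mg SbV/kg. Lesion thickness was measured weekly against base-only ointment; sacrifice was 1 week after the last dose.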

[8] = tested on: Syrian golden hamster; assay: Toxicity in Syrian hamster assessed as mean serum AST levels at 500 mg/kg administered through oral gavage for 28 days (reference value: 83.4 +/- 4.2 U/L); format: organism-based, Mesocricetus auratus; conditions: in vivo, 672 h
[9] = tested on: Leishmania tropica; assay: as §1, with “foodpad skin” for “liver”, “1” for “2.5”; format: functional; set-up: scale not given: the % may be the effect or the level left; summary of the method: as §2
[10] = tested on: Leishmania tropica; assay: as §1, with “spleen” for “liver”; format: functional; summary of the method: as §2
[11] = tested on: Syrian golden hamster; assay: Toxicity in Syrian hamster assessed as spleen weight at 5 % administered tropically on footpad for 28 days (reference value: 179.4 +/- 19.8 mg); format: organism-based, Mesocricetus auratus; conditions: in vivo, topical_or_ocular, 672 h
[12] = tested on: Leishmania tropica; assay: as §1, with “foodpad skin” for “liver”; format: functional; set-up: scale not given: the % may be the effect or the level left; summary of the method: as §2
[13] = tested on: Syrian golden hamster; assay: Toxicity in Syrian hamster assessed as diarrhea at 500 mg/kg, po or 5 % administered tropically on footpad for 28 days; format: organism-based, Mesocricetus auratus; conditions: in vivo, 672 h
[14] = tested on: Syrian golden hamster; assay: Toxicity in Syrian hamster infected with Leishmania tropica MHOM/MA/1988/LEM1314 promastigotes assessed as mean serum ALP levels at 200 mg/kg administered through oral gavage for 3 weeks starting at week 7 post infection measured 1 week post last dose (reference value: 14.4 +/- 0.9 U/L); format: organism-based, Mesocricetus auratus; conditions: in vivo, 168 h
[15] = tested on: Syrian golden hamster; assay: Toxicity in Syrian hamster infected with Leishmania tropica MHOM/MA/1988/LEM1314 promastigotes assessed as mean serum ALT levels at 5 % administered tropically on footpad for 3 weeks starting at week 7 post infection measured 1 week post last dose (reference value: 81.6 +/- 4.9 U/L); format: organism-based, Mesocricetus auratus; conditions: in vivo, topical_or_ocular, 168 h
[16] = tested on: Syrian golden hamster; assay: Toxicity in Syrian hamster assessed as mean serum ALT levels at 500 mg/kg administered through oral gavage for 28 days (reference value: 82.2 +/- 4.8 U/L); format: organism-based, Mesocricetus auratus; conditions: in vivo, 672 h
[17] = tested on: Leishmania tropica; assay: as §1, with “spleen” for “liver”, “1” for “2.5”; format: functional; summary of the method: as §2
[18] = tested on: Syrian golden hamster; assay: Toxicity in Syrian hamster infected with Leishmania tropica MHOM/MA/1988/LEM1314 promastigotes assessed as urea levels at 2.5 % administered tropically on footpad for 3 weeks starting at week 7 post infection measured 1 week post last dose (reference value: 32.5 +/- 0.8 mg/dl); format: organism-based, Mesocricetus auratus; conditions: in vivo, topical_or_ocular, 168 h
[19] = tested on: Syrian golden hamster; assay: Toxicity in Syrian hamster infected with Leishmania tropica MHOM/MA/1988/LEM1314 promastigotes assessed as mean serum creatinine levels at 2.5 % administered tropically on footpad for 3 weeks starting at week 7 post infection measured 1 week post last dose (reference value: 0.19 mg/dl); format: organism-based, Mesocricetus auratus; conditions: in vivo, topical_or_ocular, 168 h
[20] = tested on: Syrian golden hamster; assay: Toxicity in Syrian hamster infected with Leishmania tropica MHOM/MA/1988/LEM1314 promastigotes assessed as spleen weight at 1 % administered tropically on footpad for 3 weeks starting at week 7 post infection measured 1 week post last dose (reference value: 178.8 +/- 1.2 mg); format: organism-based, Mesocricetus auratus; conditions: in vivo, topical_or_ocular, 168 h
[21] = tested on: Syrian golden hamster; assay: Toxicity in Syrian hamster assessed as stress at 500 mg/kg, po or 5 % administered tropically on footpad for 28 days; format: organism-based, Mesocricetus auratus; conditions: in vivo, 672 h
[22] = Toxicity in po dosed dog; format: organism-based, Canis lupus familiaris; conditions: in vivo
[23] = tested on: Syrian golden hamster; assay: Toxicity in Syrian hamster infected with Leishmania tropica MHOM/MA/1988/LEM1314 promastigotes assessed as mean serum creatinine levels at 200 mg/kg administered through oral gavage for 3 weeks starting at week 7 post infection measured 1 week post last dose (reference value: 0.19 mg/dl); format: organism-based, Mesocricetus auratus; conditions: in vivo, 168 h
[24] = tested on: Leishmania tropica; assay: as §1, with “lesion thickness” for “parasite load in liver”, “5” for “2.5”, “dose” for “dose by qPCR analysis”; format: functional; set-up: scale not given: the % may be the effect or the level left; summary of the method: as §3
[25] = tested on: Leishmania tropica; assay: as §1, with “5” for “2.5”; format: functional, tissue-based; summary of the method: as §2

SMILES: CC(C)=CCC[C@](C)(O)[C@@H]1CC=C(C)CC1 [LEVOMENOL]
- Activity [1]: 87 U/L
- Activity [2]: 77.9 U/L
- Activity [3]: 193.1 mg
- Activity [4]: Active
- Activity [5]: 33.7 mg/dL
- Activity [6]: Non-Toxic
- Activity [7]: 49%
- Activity [8]: 82.2 U/L
- Activity [9]: 56%
- Activity [10]: Active
- Activity [11]: 180.2 mg
- Activity [12]: 83%
- Activity [13]: Non-Toxic
- Activity [14]: 12.9 U/L
- Activity [15]: 81.8 U/L
- Activity [16]: 82.6 U/L
- Activity [17]: Active
- Activity [18]: 33.6 mg/dL
- Activity [19]: 0.21 mg/dL
- Activity [20]: 175.3 mg
- Activity [21]: Non-Toxic
- LOAEL [22]: 2 mL/kg
- Activity [23]: 0.2 mg/dL
- Activity [24]: 55.2%
- Activity [25]: Active
